SMILES strings stand for the structures. Calls of active or inactive are those of the source. The rule behind the calls is not given here. Where only a bound is given, the exact number is not on record here.

The nature of assay [1]: Effect on synthetic telomere 23 G-quadruplex DNA topology at 4 mol equiv by circular dichroism spectroscopic analysis. The method in brief:
(§1)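 CD spectra at 20 °C, 230-360 nm, 3 scans averaged, baseline subtracted; 10 µM G4 or 15 µM duplex in potassium- or lithium-phosphate pH 7.0 buffers with 100 mM KCl (c-kit2, c-myc: 5 mM potassium phosphate, 20 mM KCl); ligand 4 molar equiv added to folded DNA from 6 mM DMSO stock.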
In general terms: Circular dichroism is the unequal absorption of left and right circularly polarised light.

Assay [2] can be described thus: Binding affinity to synthetic c-KIT2 G-quadruplex DNA assessed as change in melting temperature at 4 mol equiv in presence of 20 mM KCl buffer by circular dichroism spectroscopic analysis. The method in brief:
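CD melting as for other targets (20-100 °C, 1 °C/min, 10 µM folded G4, ligand 4 equiv), but in 5 mM potassium phosphate with 20 mM KCl; c-kit2 read at 264 nm as parallel G4. ΔTm from fitted Tm, duplicate average.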

The species entered for assay [3] is Homo sapiens. The assay is described as follows: Binding affinity to human 5'-FAM/3'-TAMRA labeled telomere 21 G-quadruplex DNA assessed as increase in melting temperature by FRET assay. An outline of the steps: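 FRET melting screen in 60 mM potassium cacodylate pH 7.4, labelled probe 400 nM annealed at 85 °C for 10 min; ligands at various concentrations up to 20 µM, diluted from 10 mM DMSO stock via 10 mM HCl. Excitation 450-495 nm, emission 515-545 nm, 30-100 °C in 0.5 °C steps with 30 s hold; ΔTm by curve fitting, triplicate.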

Assay [4] can be described thus: Effect on synthetic c-KIT2 G-quadruplex DNA topology at 4 mol equiv by circular dichroism spectroscopic analysis. An outline of the steps: as §1
Assay [5] is described as follows: Effect on preformed synthetic c-MYC parallel G-quadruplex DNA topology in tris buffer after 10 mins by circular dichroism titration method.
A short description of assay [6]: Binding affinity to 5'-FAM/3'-TAMRA labeled c-MYC G-quadruplex DNA (unknown origin) assessed as change in melting temperature at 4:1 ligand:DNA ratio in presence of 20 mM KCl buffer by FRET assay. An outline of the steps:
(§2)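 FRET melting of FAM/TAMRA-labelled G4 oligos (400 nM, annealed 85 °C 10 min) with ligand at 4 equiv, same buffers as CD (20 mM KCl for c-kit2 and c-myc; 100 mM KCl for telomeric parallel form, annealed at high concentration). Excitation 450-495 nm, emission 515-545 nm, read every 0.5 °C over 30-100 °C; ΔTm by curve fit; duplicate runs averaged.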

Assay [7] is described as follows: Binding affinity to 5' and 3'-terminal G-tetrads of synthetic c-KIT2 G12T/G21T double mutant parallel G-quadruplex DNA in presence of 20 mM KCl solution by NMR spectroscopic analysis. The method in brief:
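1H NMR titration at 25 °C, 700 MHz, water-suppressed 1D spectra; DNA 0.2-0.5 mM strand in H2O/D2O 9:1. Myc22 in 25 mM KH2PO4, 70 mM KCl, 0.2 mM EDTA, pH 7.0; c-kit2 T12/T21 in 5 mM KH2PO4, 20 mM KCl, 0.2 mM EDTA, pH 6.8. Ligand in DMSO-d6 added stepwise into the tube; imino proton shifts followed.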

The nature of assay [8]: Binding affinity to synthetic telomere 23 G-quadruplex DNA assessed as change in melting temperature at 4 mol equiv in presence of 100 mM KCl buffer by circular dichroism spectroscopic analysis. An outline of the steps: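 CD melting, 20-100 °C at 1 °C/min, signal at 264 (parallel), 290 (antiparallel) or 280 nm (duplex). G4 DNA 10 µM or duplex 15 µM, folded by heating at 90 °C 5 min and slow cooling, in 10 mM potassium phosphate (c-kit1, Tel23, Tel26) or lithium phosphate (Tel23-p, ds12) pH 7.0 with 100 mM KCl. Ligand 4 equiv; Tm by curve fit, ΔTm vs DNA alone; duplicate average.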

Assay [9] is described as follows: Binding affinity to 5'-FAM/3'-TAMRA labeled c-KIT2 G-quadruplex DNA (unknown origin) assessed as change in melting temperature at 4:1 ligand:DNA ratio in presence of 20 mM KCl buffer by FRET assay. The method in brief: as §2

For the compound `Br.O=Cc1c(-c2ccccc2)nc2n1ccc1nc(-c3ccccc3)c(/C=N/NC3=NCCN3)n12`, the result in assay [1], in assay [4] and in assay [5] was inactive. Moreover, the ΔTm (as a rule, the change in melting temperature against a reference sample) in assay [2] is 9.5 °C; in assay [6], above 20 °C; in [8], -2.4 °C; in [9], 15 °C. For the same compound, the result in [3] and in assay [7] was Active.

The values are drawn from ChEMBL document CHEMBL3826876, “Toward the Development of Specific G-Quadruplex Binders: Synthesis, Biophysical, and Biological Studies of New Hydrazone Derivatives” (J Med Chem, 2016).
